{"source": "ChEMBL document CHEMBL1158186", "about": "“Design, synthesis, and bioactivity of putative tubulin ligands with adamantane core” (Bioorg Med Chem Lett, 2008)", "key": {"A549 [1]": {"tested_on": "A549", "assay": "Cytotoxicity against human A549 cells", "assay_type": "functional, cell-based"}, "Bos taurus [2]": {"species": "Bos taurus", "assay": "Induction of bovine tubulin aggregation by SDS-PAGE", "summary_of_the_method": "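Sedimentation assay using tubulin purified from bovine brain, incubated with compound. Pellets were resolved by SDS–PAGE. Pelleted tubulin was expressed relative to the amount pelleted after incubation with taxol, set as 100%. DMSO served as the negative control.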"}, "Bos taurus [3]": {"species": "Bos taurus", "assay": "Induction of bovine tubulin aggregation by electron microscopy using uranyl acetate staining", "summary_of_the_method": "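Tubulin purified from bovine brain was incubated with compound. Samples were negatively stained with uranyl acetate and examined by electron microscopy for aggregates.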"}, "Bos taurus [4]": {"species": "Bos taurus", "assay": "Induction of bovine tubulin polymerization relative to taxol", "parameters": "concentration or dose not given beside the values"}, "A549 [5]": {"tested_on": "A549", "assay": "Cytotoxicity against human A549 cells assessed as formation of shortened aggregates of mirotube bundles at 5 uM by immuno-fluorescent microscopy", "assay_type": "functional, cell-based", "summary_of_the_method": "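A549 cells were treated with compound at the concentration given in the line, then fixed with polyformaldehyde. Microtubules were stained with primary mouse anti-α-tubulin and a secondary Alexa 488-labelled rabbit anti-mouse antibody. Cells were examined by immunofluorescence microscopy for microtubule bundles and shortened aggregates.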"}}, "note": "The source made the active and inactive calls. The rule behind the calls is not given here.", "data": [{"smiles": "O=C(N[C@@H](c1ccccc1)[C@@H](O)C(=O)OC12CC3CC(CC(C3)C1)C2)c1ccccc1", "values": [{"measurement": "IC50", "setting": "A549 [1]", "value": 5.6, "unit": "µM"}, {"measurement": "Activity", "setting": "Bos taurus [2]", "value": "Active"}, {"measurement": "Activity", "setting": "Bos taurus [3]", "value": "Active"}, {"measurement": "Activity", "setting": "Bos taurus [4]", "value": 57.1, "unit": "%"}]}, {"smiles": "O=C(N[C@@H](c1ccccc1)[C@@H](O)C(=O)OC12CC3CC(C1)C(OC(=O)c1ccccc1)C(C3)C2)c1ccccc1", "note": "(mixture of isomers)", "values": [{"measurement": "IC50", "setting": "A549 [1]", "value": 9.5, "unit": "µM"}, {"measurement": "Activity", "setting": "Bos taurus [2]", "value": "Active"}, {"measurement": "Activity", "setting": "Bos taurus [3]", "value": "Active"}, {"measurement": "Activity", "setting": "Bos taurus [4]", "value": 32.3, "unit": "%"}]}, {"smiles": "O=C(CCNC(=O)c1ccccc1)OC12CC3CC(CC(C3)C1)C2", "values": [{"measurement": "Activity", "setting": "Bos taurus [2]", "value": "Active"}, {"measurement": "Activity", "setting": "Bos taurus [4]", "value": 32.9, "unit": "%"}]}, {"smiles": "COc1cc2c(c(OC)c1OC)-c1ccc(OC)c(=O)cc1[C@@H](NC(=O)CCCCCC(=O)OC1C3CC4CC1CC(OC(=O)[C@H](O)[C@@H](NC(=O)OC(C)(C)C)c1ccccc1)(C4)C3)CC2", "note": "(mixture of isomers)", "values": [{"measurement": "IC50", "setting": "A549 [1]", "value": 0.0006, "unit": "µM"}, {"measurement": "Activity", "setting": "A549 [5]", "value": "Active"}]}, {"smiles": "CC(C)(C)OC(=O)N[C@@H](c1ccccc1)[C@@H](O)C(=O)OC12CC3CC(C1)CC(C(=O)OC1COC1)(C3)C2", "values": [{"measurement": "IC50", "setting": "A549 [1]", "value": 2.5, "unit": "µM"}, {"measurement": "Activity", "setting": "Bos taurus [2]", "value": "Active"}, {"measurement": "Activity", "setting": "Bos taurus [3]", "value": "Active"}, {"measurement": "Activity", "setting": "Bos taurus [4]", "value": 27.1, "unit": "%"}]}, {"smiles": "CC(=O)O[C@H]1C(=O)[C@@]2(C)[C@H]([C@H](OC(=O)c3ccccc3)[C@]3(O)C[C@H](OC(=O)[C@H](O)[C@@H](NC(=O)c4ccccc4)c4ccccc4)C(C)=C1C3(C)C)[C@]1(OC(C)=O)CO[C@@H]1C[C@@H]2O", "note": "[PACLITAXEL]", "values": [{"measurement": "IC50", "setting": "A549 [1]", "value": 0.002, "unit": "µM"}]}, {"smiles": "CC(C)(C)OC(=O)N[C@@H](c1ccccc1)[C@@H](O)C(=O)O[C@H]1C[C@H]2C[C@@H](C1)C[C@@H](C(=O)OC1COC1)C2", "values": [{"measurement": "IC50", "setting": "A549 [1]", "value": 3.8, "unit": "µM"}, {"measurement": "Activity", "setting": "Bos taurus [2]", "value": "Active"}, {"measurement": "Activity", "setting": "Bos taurus [4]", "value": 25.3, "unit": "%"}]}]}
